This passage reports activity change, negative = inhibition and AC50 results from PubChem BioAssay AID488936 (Broad Institute, 2010).

In general, AC50 refers to the concentration at which the activity in the assay is half-maximal.

Calls of active or inactive are those of the source.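 The calls were made as follows: active = compounds lowering caspase luminescence whose fitted AC50 is at most ten times their top valid dose; inconclusive = flat partial inhibition or a poor quality curve fit; inactive = the rest.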

System in one assay: not listed separately
In words: reduction of caspase-3/7 signal in INS-1E – INS-1E rat cells, dry powder, set 2, orthogonal assay for beta-cell apoptosis inhibitor project, dose response (AID 488936). The settings on record: INS-1E cytokine-induced caspase-3/7 luminescence, 48 h; at 12 µM (top of the series). A digest of the protocol:
(§1)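 reagent = cytokine mix of IFN-gamma 50, TNF-alpha 25, IL-1β 10 ng/mL | material = rat INS-1E insulinoma beta cells, cytokine-induced apoptosis model | incubation = 48 h cytokine and compound exposure, 1 h detection | technique = Caspase-Glo 3/7 luminescence | evaluation = Caspase-3/7 IC50 from dose-response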
With `COc1ccc(S(=O)(=O)N(C)C[C@@H]2Oc3c(NC(=O)Nc4cccc5ccccc45)cccc3C(=O)N([C@@H](C)CO)C[C@H]2C)cc1C`, the activity change, negative = inhibition was -20.2% (inactive).

Staying with this assay, now noted: INS-1E cytokine-induced caspase-3/7 luminescence, 48 h; at 23.5 µM (top of the series).
Take `COc1ccc(S(=O)(=O)N(C)C[C@@H]2Oc3c(NC(=O)Nc4ccc(F)cc4)cccc3C(=O)N([C@@H](C)CO)C[C@H]2C)cc1`: the activity change, negative = inhibition is -9.69% (inactive).
Take `C[C@@H]1CN([C@@H](C)CO)C(=O)c2cccc(NC(=O)Nc3cccc4ccccc34)c2O[C@H]1CN(C)C(=O)Nc1ccccc1`: the activity change, negative = inhibition was 14.9% (inactive).
Consider `C[C@@H]1CN([C@@H](C)CO)C(=O)c2cccc(NC(=O)Nc3cccc4ccccc34)c2O[C@H]1CN(C)C(=O)Nc1ccc(C(F)(F)F)cc1`, for which the activity change, negative = inhibition is 45.3% (inactive).

The same assay, now with this note: INS-1E cytokine-induced caspase-3/7 luminescence, 48 h; at 26 µM (top of the series).
Turning to `C[C@@H]1CN([C@@H](C)CO)C(=O)c2cccc(NC(=O)Nc3cccc4ccccc34)c2O[C@H]1CN(C)S(=O)(=O)c1ccc2c(c1)OCCCO2`, the activity change, negative = inhibition is 0.778% (inactive).
On to `Cc1ccc(S(=O)(=O)N(C)C[C@H]2Oc3c(NC(=O)Nc4cccc5ccccc45)cccc3C(=O)N([C@@H](C)CO)C[C@@H]2C)cc1`, for which the activity change, negative = inhibition is 29.7% (inactive).
Turning to `COc1ccc(S(=O)(=O)N(C)C[C@@H]2Oc3c(NC(=O)Nc4cccc5ccccc45)cccc3C(=O)N([C@@H](C)CO)C[C@H]2C)cc1F`, the activity change, negative = inhibition was 5.84% (inactive).
With `C[C@@H]1CN([C@@H](C)CO)C(=O)c2cccc(NC(=O)Nc3ccc(F)cc3)c2O[C@H]1CN(C)S(=O)(=O)c1ccc(F)cc1`, the activity change, negative = inhibition is -8.56% (inactive).
Regarding `C[C@@H]1CN([C@@H](C)CO)C(=O)c2cccc(NC(=O)Nc3ccc(F)cc3)c2O[C@H]1CN(C)S(=O)(=O)c1ccc(Cl)cc1`, the activity change, negative = inhibition was -5.69% (inactive).
For `C[C@@H]1CN([C@@H](C)CO)C(=O)c2cccc(NC(=O)Nc3cccc4ccccc34)c2O[C@H]1CN(C)S(=O)(=O)c1cccs1`, the activity change, negative = inhibition was 4.63% (inactive).
On to `COc1ccc(NC(=O)N(C)C[C@@H]2Oc3c(NC(=O)Nc4cccc5ccccc45)cccc3C(=O)N([C@@H](C)CO)C[C@H]2C)cc1`, for which the activity change, negative = inhibition was 18.3% (inactive).
In the case of `COc1ccc(S(=O)(=O)N(C)C[C@@H]2Oc3c(NC(=O)c4cnccn4)cccc3C(=O)N([C@@H](C)CO)C[C@H]2C)cc1`, the activity change, negative = inhibition is -2.35% (inactive).
On to `Cc1ccc(S(=O)(=O)N(C)C[C@@H]2Oc3c(NC(=O)Nc4ccc(F)cc4)cccc3C(=O)N([C@H](C)CO)C[C@H]2C)cc1`, for which the activity change, negative = inhibition is -5.96% (inactive).
For `Cc1ccc(S(=O)(=O)N(C)C[C@@H]2Oc3c(NC(=O)Nc4ccccc4)cccc3C(=O)N([C@H](C)CO)C[C@H]2C)cc1`, the activity change, negative = inhibition is -10.7% (inactive).
On to `C[C@@H]1CN([C@H](C)CO)C(=O)c2cccc(NC(=O)Nc3ccccc3)c2O[C@H]1CN(C)S(=O)(=O)c1ccc(F)cc1`, for which the activity change, negative = inhibition was -4.27% (inactive).
On the same count and under the same terms, under `COc1ccc(S(=O)(=O)N(C)C[C@H]2Oc3c(NC(=O)Nc4cccc5ccccc45)cccc3C(=O)N([C@H](C)CO)C[C@@H]2C)cc1` stands 3.23% (inactive); under `COc1ccc(S(=O)(=O)N(C)C[C@@H]2Oc3c(NC(=O)Nc4cccc5ccccc45)cccc3C(=O)N([C@H](C)CO)C[C@@H]2C)cc1`, -4.27% (inactive); under `C[C@@H]1CN([C@@H](C)CO)C(=O)c2cccc(NC(=O)Nc3cccc4ccccc34)c2O[C@H]1CN(C)CC1CC1`, -6.43% (inactive).
Still for that read-out and setting: under `C[C@@H]1CN([C@@H](C)CO)C(=O)c2cccc(NC(=O)Nc3cccc4ccccc34)c2O[C@H]1CN(C)C(=O)Nc1ccc2c(c1)OCO2` stands 32.4% (inactive); under `Cc1noc(C)c1NC(=O)N(C)C[C@@H]1Oc2c(NC(=O)Nc3cccc4ccccc34)cccc2C(=O)N([C@@H](C)CO)C[C@H]1C`, -0.569% (inactive); under `COc1ccc(S(=O)(=O)N(C)C[C@@H]2Oc3c(NC(=O)Nc4cccc5ccccc45)cccc3C(=O)N([C@@H](C)CO)C[C@H]2C)cc1`, -10.2% (inactive).
Same read-out and setting: under `C[C@@H]1CN([C@@H](C)CO)C(=O)c2cccc(NC(=O)Nc3cccc4ccccc34)c2O[C@H]1CN(C)S(=O)(=O)c1ccccc1F` stands 21.8% (inactive).
`C[C@@H]1CN([C@@H](C)CO)C(=O)c2cccc(NC(=O)Nc3cccc4ccccc34)c2O[C@H]1CN(C)C(=O)Nc1ccc(F)cc1`: the activity change, negative = inhibition was 19.9% (inactive).
On to `C[C@@H]1CN([C@@H](C)CO)C(=O)c2cccc(NC(=O)Nc3cccc4ccccc34)c2O[C@H]1CN(C)S(=O)(=O)c1ccc(Cl)cc1`, for which the activity change, negative = inhibition is 6.46% (inactive).
Regarding `COc1ccc(S(=O)(=O)Nc2cccc3c2O[C@@H](CN(C)S(=O)(=O)c2ccc(OC)cc2)[C@H](C)CN([C@@H](C)CO)C3=O)cc1`, the activity change, negative = inhibition was -1.2% (inactive).
Regarding `COc1ccc(S(=O)(=O)N(C)C[C@@H]2Oc3c(NC(=O)Nc4cccc5ccccc45)cccc3C(=O)N([C@@H](C)CO)C[C@H]2C)cc1OC`, the activity change, negative = inhibition was -11.6% (inactive).
As to `COc1ccc(S(=O)(=O)N(C)C[C@@H]2Oc3c(NC(=O)c4cccc5ccccc45)cccc3C(=O)N([C@@H](C)CO)C[C@H]2C)cc1`, the activity change, negative = inhibition is -10.7% (inactive).
Same read-out and setting: for `COc1ccc(S(=O)(=O)N(C)C[C@@H]2Oc3c(NS(C)(=O)=O)cccc3C(=O)N([C@@H](C)CO)C[C@H]2C)cc1` the value was -6.62% (inactive).
The same measure, in the same setting: under `Cc1ccc(S(=O)(=O)N(C)C[C@@H]2Oc3c(NC(=O)Nc4cccc5ccccc45)cccc3C(=O)N([C@@H](C)CO)C[C@H]2C)cc1` stands 11.5% (inactive).
As to `C[C@@H]1CN([C@@H](C)CO)C(=O)c2cccc(NC(=O)Nc3cccc4ccccc34)c2O[C@H]1CN(C)C(=O)NC1CCCCC1`, the activity change, negative = inhibition was 27.4% (inactive).

For the next assay, the system named is INS-1E cytokine-induced caspase-3/7 luminescence, 48 h. The description is as above.
Details: not given
A digest of the protocol:
as §1
With `COc1ccc(S(=O)(=O)N(C)C[C@@H]2Oc3c(NC(=O)Nc4ccccc4)cccc3C(=O)N([C@@H](C)CO)C[C@H]2C)cc1`, the AC50 was > 26 µM (inactive).
For `COc1ccc(S(=O)(=O)N(C)C[C@@H]2Oc3c(NC(=O)Nc4cccc5ccccc45)cccc3C(=O)N([C@H](C)CO)C[C@H]2C)cc1`, the AC50 is > 23.5 µM (inactive).
Take `C[C@@H]1CN([C@@H](C)CO)C(=O)c2cccc(NC(=O)Nc3cccc(Cl)c3Cl)c2O[C@H]1CN(C)S(=O)(=O)c1ccc2c(c1)OCCO2`: the AC50 was > 26 µM (inactive).
As for `C[C@@H]1CN([C@@H](C)CO)C(=O)c2cccc(NC(=O)Nc3cccc4ccccc34)c2O[C@H]1CN(C)S(=O)(=O)c1ccc2c(n1)N(C)CCO2`, the AC50 is > 26 µM (inactive).
